Assay results: ChEMBL document CHEMBL2203146, “Search for anticonvulsant and analgesic active derivatives of dihydrofuran-2(3H)-one” (Bioorg Med Chem, 2012)
Activity calls are given as the source filed them.

What was measured:
Rattus norvegicus [1] = assay: Anticonvulsant activity in Sprague-Dawley rat assessed as protection against maximal electroshock-induced seizures at 30 mg/kg, po after 2 hrs; type: functional, organism-based; parameters: dose 30 mg/kg
In short: (§1)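 Male Sprague-Dawley rats (100–150 g), compound given orally at 30 mg/kg, dissolved in saline or suspended in 0.5% methylcellulose. Maximal electroshock seizures elicited with 60-cycle alternating current. Result recorded as number protected/number tested at each time point.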

Rattus norvegicus [2] = assay: Anticonvulsant activity in Sprague-Dawley rat assessed as protection against maximal electroshock-induced seizures at 30 mg/kg, po after 0.25 hr; type: functional, organism-based; parameters: dose 30 mg/kg; in short: as §1
Mus musculus [3] = assay: Anesthetic activity in […] assessed as latency in response to thermal stimuli administered as 2% solution, sc measured after 15 mins by modified tail immersion test; type: functional, albino CF1
Mus musculus [4] = assay: Neurotoxicity in albino CF1 mouse assessed as minimal motor impairment at 300 mg/kg, ip after 4 hrs by rotorod test; type: toxicity, organism-based; parameters: dose 300 mg/kg, route intraperitoneal; settings: in vivo
In short: (§2)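 Rotarod in male CF No. 1 mice after ip dosing (30, 100, 300 mg/kg; saline or 0.5% methylcellulose) at 15–240 min. Knurled plastic rod, 1-inch diameter, 6 rpm. Toxicity means failing to stay on for 1 min on three successive attempts. Recorded as toxic/tested.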

Rattus norvegicus [5] = assay: Neurotoxicity in Sprague-Dawley rat assessed as minimal motor impairment at 30 mg/kg, po after 4 hrs by rotorod test; type: toxicity, organism-based; parameters: dose 30 mg/kg, route oral; settings: in vivo
Mus musculus [6] = assay: Neurotoxicity in albino CF1 mouse assessed as minimal motor impairment at 300 mg/kg, ip after 0.5 hr by rotorod test; type: toxicity, organism-based; parameters: dose 300 mg/kg, route intraperitoneal; settings: in vivo; in short: as §2
Rattus norvegicus [7] = assay: Anticonvulsant activity in po dosed Sprague-Dawley rat assessed as protection against maximal electroshock-induced seizures measured after 0.25 to 4 hrs; type: functional
In short: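 Male Sprague-Dawley rats, 100–150 g, dosed orally at 30 mg/kg. Maximal electroshock (60-cycle alternating current) applied at time points after dosing. Scored as animals protected/animals tested.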

Rattus norvegicus [8] = assay: Anticonvulsant activity in Sprague-Dawley rat assessed as protection against maximal electroshock-induced seizures at 30 mg/kg, po after 0.5 hr; type: functional, organism-based; parameters: dose 30 mg/kg; in short: as §1
Rattus norvegicus [9] = assay: Neurotoxicity in Sprague-Dawley rat assessed as […] at 30 mg/kg, po after 0.25 hr […]; type: toxicity, organism-based; parameters: dose 30 mg/kg, route oral; settings: in vivo
Rattus norvegicus [10] = assay: Anticonvulsant activity in Sprague-Dawley rat assessed as protection against maximal electroshock-induced seizures at 30 mg/kg, po after 4 hrs; type: functional, organism-based; parameters: dose 30 mg/kg; in short: as §1
Mus musculus [11] = assay: Anticonvulsant activity in albino CF1 mouse assessed as protection against maximal electroshock-induced seizures at 100 mg/kg, ip after 4 hrs; type: functional, organism-based; parameters: dose 100 mg/kg
In short: (§3)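 Male albino CF No. 1 mice (18–25 g) dosed ip at 30, 100 and 300 mg/kg in saline or 0.5% methylcellulose, tested 15, 30, 60 and 240 min after dosing. Maximal electroshock seizures elicited with 60-cycle alternating current. Scored as animals protected/animals tested, small qualitative groups.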

Mus musculus [12] = assay: Analgesic activity in albino CF1 mouse assessed as inhibition of heat-induced paw licking or jumping behaviour administered after 30 mins prior heat challenge by hot plate method; type: functional
Rattus norvegicus [13] = assay: Neurotoxicity in Sprague-Dawley rat assessed as […] at 30 mg/kg, po after 1 hr […]; type: toxicity, organism-based; parameters: dose 30 mg/kg, route oral; settings: in vivo
Rattus norvegicus [14] = assay: Neurotoxicity in Sprague-Dawley rat assessed as minimal motor impairment at 30 mg/kg, po after 0.5 hr by rotorod test; type: toxicity, organism-based; parameters: dose 30 mg/kg, route oral; settings: in vivo
Mus musculus [15] = assay: Anesthetic activity in albino CF1 mouse assessed as latency in response to thermal stimuli administered as 1% solution, sc measured after 15 mins by modified tail immersion test; type: functional
In short: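 Male Albino Swiss (CD-1) mice, 6-8 per group, tested at 1% and 2% compound concentration. Tail distal 3 cm immersed in water at 50 ± 0.5 °C 15 min after treatment. Tail-withdrawal latency recorded with a 20 s cutoff. Value is % difference in latency vs vehicle-treated mice. Mean ± SEM, Student's t-test.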

Mus musculus [16] = assay: Anticonvulsant activity in albino CF1 mouse assessed as protection against maximal electroshock-induced seizures at 100 mg/kg, ip after 0.5 hr; type: functional, organism-based; parameters: dose 100 mg/kg; in short: as §3
Mus musculus [17] = assay: Neurotoxicity in albino CF1 mouse assessed as minimal motor impairment at 100 mg/kg, ip after 4 hrs by rotorod test; type: toxicity, organism-based; parameters: dose 100 mg/kg, route intraperitoneal; settings: in vivo; in short: as §2
Mus musculus [18] = assay: […] activity in ip dosed albino CF1 mouse assessed as inhibition of phenylbenzoquinone-induced writhing administered after 30 mins prior challenge; type: functional
In short: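 Male Albino Swiss (CD-1) mice, 6-8 per dose. Compound given ip in 0.5% methylcellulose. 30 min later, 0.25 ml of 0.02% phenylbenzoquinone injected. After 5 min, writhes counted over 10 min. % effect = (vehicle mean − drug mean)/vehicle mean × 100. ED50 derived; Student's t-test.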

Rattus norvegicus [19] = assay: Neurotoxicity in Sprague-Dawley rat assessed as […] at 30 mg/kg, po after 2 hrs […]; type: toxicity, organism-based; parameters: dose 30 mg/kg, route oral; settings: in vivo
Mus musculus [20] = assay: Anticonvulsant activity in albino CF1 mouse assessed as protection against subcutaneous metrazol-induced seizures at 30 to 300 mg/kg, ip after 0.5 to 4 hrs; type: functional, organism-based
In short: (§4)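 CF No. 1 male mice dosed ip at 30, 100 or 300 mg/kg (saline or 0.5% methylcellulose), then given pentetrazole 85 mg/kg sc as 0.5% solution in posterior midline. Watched 30 min. Protection means no threshold seizure (single clonic spasm episode of at least 5 s). Expressed as protected/tested.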

Mus musculus [21] = assay: Anticonvulsant activity in albino CF1 mouse assessed as protection against maximal electroshock-induced seizures at 300 mg/kg, ip after 0.5 hr; type: functional, organism-based; parameters: dose 300 mg/kg; in short: as §3
Mus musculus [22] = assay: Neurotoxicity in albino CF1 mouse assessed as minimal motor impairment at 100 mg/kg, ip after 0.5 hr by rotorod test; type: toxicity, organism-based; parameters: dose 100 mg/kg, route intraperitoneal; settings: in vivo; in short: as §2
Mus musculus [23] = assay: Anticonvulsant activity in albino CF1 mouse assessed as protection against maximal electroshock-induced seizures at 300 mg/kg, ip after 4 hrs; type: functional, organism-based; parameters: dose 300 mg/kg; in short: as §3
Rattus norvegicus [24] = assay: Anticonvulsant activity in Sprague-Dawley rat assessed as protection against maximal electroshock-induced seizures at 30 mg/kg, po after 1 hr; type: functional, organism-based; parameters: dose 30 mg/kg; in short: as §1
Mus musculus [25] = assay: Toxicity in albino CF1 mouse assessed as proconvulsant activity at 30 to 300 mg/kg, ip after 0.5 to 4 hrs; type: organism-based; parameters: route intraperitoneal; settings: in vivo; in short: as §4

SMILES: O=C1OCCC1N1CCN(c2cccc(C(F)(F)F)c2)CC1 (racemic)
- Activity (Rattus norvegicus [1]): Active
- Activity (Rattus norvegicus [2]): inactive
- Activity (Mus musculus [3]): 149%
- Activity (Mus musculus [4]): Non-toxic
- Activity (Rattus norvegicus [5]): Non-toxic
- Activity (Mus musculus [6]): Toxic
- ED50 (Rattus norvegicus [7]): 112 mg/kg
- Activity (Rattus norvegicus [8]): inactive
- Activity (Rattus norvegicus [9]): Non-toxic
- Activity (Rattus norvegicus [10]): Active
- Activity (Mus musculus [11]): Active
- ED50 (Mus musculus [12]): 1.3 mg/kg
- Activity (Rattus norvegicus [13]): Non-toxic
- Activity (Rattus norvegicus [14]): Toxic
- Activity (Mus musculus [15]): 81%
- Activity (Mus musculus [16]): inactive
- Activity (Mus musculus [17]): Non-toxic
- ED50 (Mus musculus [18]): 0.8 mg/kg
- Activity (Rattus norvegicus [19]): Non-toxic
- Activity (Mus musculus [20]): inactive
- Activity (Mus musculus [21]): Active
- Activity (Mus musculus [22]): Non-toxic
- Activity (Mus musculus [23]): inactive
- Activity (Rattus norvegicus [24]): inactive

SMILES: O=C1OCCC1N1CCc2ccccc2C1 (racemic)
- Activity (Mus musculus [4]): Non-toxic
- Activity (Mus musculus [6]): Non-toxic
- Activity (Mus musculus [11]): inactive
- ED50 (Mus musculus [12]): 32.4 mg/kg
- Activity (Mus musculus [16]): inactive
- Activity (Mus musculus [17]): Non-toxic
- ED50 (Mus musculus [18]): 3.7 mg/kg
- Activity (Mus musculus [25]): Toxic
- Activity (Mus musculus [20]): inactive
- Activity (Mus musculus [21]): inactive
- Activity (Mus musculus [22]): Non-toxic
- Activity (Mus musculus [23]): inactive
